# Results published in ChEMBL document CHEMBL1124260, “Synthesis and antitumor activity of quaternary ellipticine glycosides, a series of novel and highly active antitumor agents” (1988).
# Experiments:
# Assay type in all cases: functional
# Mus musculus [1] = test: Number of survivors out of 6 ip implanted L1210 leukemia mouse tested after 80 days at 10 mg/kg; details: route intraperitoneal
# How it was run: (§1)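 Female BDF1 mice implanted ip with ascitic fluid holding 10^5 L1210 cells. Saline-dissolved drug given ip daily on days 1-5, starting 24 h after implant. Six mice per dose group, followed 80 days. Survivors/total counted at day 80; ILS % from mean survival time vs controls.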
# Mus musculus [2] = test: Antitumor activity against ip implanted L1210 leukemia in mouse after ip administration of 10 mg/kg for 5 days expressed as increase in mean life span; details: route intraperitoneal; for ILS at 10 mg/kg: Mus musculus, L1210, ip, 120 h; for ILS: 10 mg/kg
# How it was run: (§2)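 Drug was dissolved in 0.9% NaCl, diluted just before use and given ip once daily for 5 consecutive days, starting 24 h after transplant. ILS % = mean survival time of treated vs control mice, observed for 80 days.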
# Mus musculus [3] = test: Antitumor activity against ip implanted L1210 leukemia in mouse after ip administration of 40 mg/kg for 5 days expressed as increase in mean life span; details: 120 h, route intraperitoneal; how it was run: as §2
# Mus musculus [4] = test: Number of survivors out of 6 ip implanted L1210 leukemia mouse tested after 80 days at 40 mg/kg; details: route intraperitoneal; how it was run: as §1
# Mus musculus [5] = test: Antitumor activity against ip implanted L1210 leukemia in mouse after ip administration of 30 mg/kg for 5 days expressed as increase in mean life span; details: route intraperitoneal; for ILS at 30 mg/kg: Mus musculus, L1210, ip, 120 h; for ILS: 30 mg/kg; how it was run: as §2
# Mus musculus [6] = test: Number of survivors out of 6 ip implanted L1210 leukemia mouse, tested after 80 days at 30 mg/kg; details: route intraperitoneal; how it was run: as §1
# Mus musculus [7] = test: Number of survivors out of 6 ip implanted L1210 leukemia mouse tested after 80 days at 5 mg/kg; details: route intraperitoneal; how it was run: as §1
# Mus musculus [8] = test: Antitumor activity against ip implanted L1210 leukemia in mouse after ip administration of 5 mg/kg for 5 days expressed as increase in mean life span; details: route intraperitoneal; for ILS at 5 mg/kg: Mus musculus, L1210, ip, 120 h; for ILS: 5 mg/kg; how it was run: as §2
# Mus musculus [9] = test: Number of survivors out of 6 ip implanted L1210 leukemia mouse tested after 80 days at 20 mg/kg; details: route intraperitoneal; how it was run: as §1
# Mus musculus [10] = test: Antitumor activity against ip implanted L1210 leukemia in mouse after ip administration of 20 mg/kg for 5 days expressed as increase in mean life span; details: 120 h, route intraperitoneal; how it was run: as §2
structure (smiles),measurement,setting,value
Cc1c2cc[n+]([C@@H]3OC[C@@H](O)[C@@H](O)[C@H]3O)cc2c(C)c2c1[nH]c1ccc(O)cc12.[Br-],Cures,Mus musculus [1],2
same,ILS at 10 mg/kg,Mus musculus [2],> 396%
COc1ccc2[nH]c3c(C)c4cc[n+](C5OC(CO)C(O)C(O)C5O)cc4c(C)c3c2c1.[Br-] (configuration not stated),Cures,Mus musculus [1],0
same,ILS at 10 mg/kg,Mus musculus [2],14%
Cc1c2cc[n+]([C@H]3O[C@@H](CO)[C@H](O)[C@@H](O)[C@@H]3O)cc2c(C)c2c1[nH]c1ccc(O)cc12.[Br-] (stereo in doubt; 63a),ILS,Mus musculus [2],52%
Cc1c2cc[n+](C3OC(CO)C(O)C(O)C3O)cc2c(C)c2c1[nH]c1ccccc12.[Br-] (configuration not stated),ILS at 40 mg/kg,Mus musculus [3],39%
same,Cures,Mus musculus [4],0
Cc1c2cc[n+](C3O[C@H](CO)[C@@H](O)[C@H]3O)cc2c(C)c2c1[nH]c1ccc(O)cc12.[Br-] (some centres not stated),ILS at 30 mg/kg,Mus musculus [5],> 387%
same,Cures,Mus musculus [6],2
Cc1c2cc[n+]([C@@H]3O[C@H](CO)[C@H](O)[C@@H]3O)cc2c(C)c2c1[nH]c1ccc(O)cc12.[Cl-] (stereo in doubt; 43b),Cures,Mus musculus [1],3
same,ILS,Mus musculus [2],>552%
CC(=O)[O-].Cc1c2cc[n+]([C@H]3O[C@@H](CO)[C@H](O)[C@H]3O)cc2c(C)c2c1[nH]c1ccc(O)cc12,ILS at 30 mg/kg,Mus musculus [5],> 269%
same,Cures,Mus musculus [6],1
Cc1c2cc[n+]([C@@H]3O[C@H](C)[C@H](O)[C@H](O)[C@H]3O)cc2c(C)c2c1[nH]c1ccc(O)cc12.[Br-],ILS at 30 mg/kg,Mus musculus [5],124%
same,Cures,Mus musculus [6],0
Cc1c2cc[n+]([C@@H]3OC[C@@H](O)[C@@H](O)[C@H]3O)cc2c(C)c2c1[nH]c1ccc(O)cc12.[Br-] (stereo in doubt; 48b),ILS,Mus musculus [5],>944%
same,Cures,Mus musculus [6]; 30 mg/kg,6
Cc1c2cc[n+](C3OC(C(N)=O)C(O)C(O)C3O)cc2c(C)c2c1[nH]c1ccc(O)cc12.[Br-] (configuration not stated),Cures,Mus musculus [7],0
same,ILS at 5 mg/kg,Mus musculus [8],49%
Cc1c2cc[n+]([C@@H]3O[C@@H](C)[C@H](O)[C@H]3O)cc2c(C)c2c1[nH]c1ccc(O)cc12.[Cl-],Cures,Mus musculus [6],1
Cc1c2cc[n+]([C@@H]3O[C@H](C)[C@H](O)[C@H](O)[C@H]3O)cc2c(C)c2c1[nH]c1ccccc12.[Br-],ILS at 30 mg/kg,Mus musculus [5],20%
same,Cures,Mus musculus [6],0
Cc1c2cc[n+]([C@H]3O[C@@H](CO)[C@H](O)[C@@H]3O)cc2c(C)c2c1[nH]c1ccc(O)cc12.[Br-],Cures,Mus musculus [1],2
same,ILS at 10 mg/kg,Mus musculus [2],> 391%
Cc1c2cc[n+](C3O[C@@H](CO)[C@H](O)[C@@H]3O)cc2c(C)c2c1[nH]c1ccccc12.[Br-] (some centres not stated),Cures,Mus musculus [9],0
same,ILS at 20 mg/kg,Mus musculus [10],80%
COc1ccc2[nH]c3c(C)c4cc[n+](C5OCC(O)C(O)C5O)cc4c(C)c3c2c1.[Br-] (configuration not stated),ILS at 30 mg/kg,Mus musculus [5],56%
same,Cures,Mus musculus [6],0
Cc1c2cc[n+]([C@H]3O[C@@H](C)[C@H](O)[C@@H](O)[C@H]3O)cc2c(C)c2c1[nH]c1ccc(O)cc12.[Br-],ILS at 40 mg/kg,Mus musculus [3],78%
same,Cures,Mus musculus [4],0
COc1ccc2[nH]c3c(C)c4cc[n+]([C@@H]5O[C@H](C)[C@H](O)[C@H](O)[C@H]5O)cc4c(C)c3c2c1.[Br-],ILS at 30 mg/kg,Mus musculus [5],20%
same,Cures,Mus musculus [6],0
Cc1c2cc[n+](C3O[C@@H](C)[C@H](O)[C@@H](O)[C@H]3O)cc2c(C)c2c1[nH]c1ccccc12.[Br-] (some centres not stated),ILS at 40 mg/kg,Mus musculus [3],40%
same,Cures,Mus musculus [4],0
Br.CC(=O)[O-].Cc1c2cc[n+](C3O[C@H](C)[C@@H](O)[C@@H]3O)cc2c(C)c2c1[nH]c1ccc(O)cc12 (some centres not stated),ILS at 30 mg/kg,Mus musculus [5],> 217%
same,Cures,Mus musculus [6],1
Cc1c2cc[n+]([C@H]3O[C@@H](CO)[C@H](O)[C@@H](O)[C@@H]3O)cc2c(C)c2c1[nH]c1ccc(O)cc12.[Br-] (stereo in doubt; 64b),Cures,Mus musculus [7]; 5 mg/kg,2
same,ILS,Mus musculus [8],>362%
COc1ccc2[nH]c3c(C)c4cc[n+](C5O[C@@H](C)[C@H](O)[C@@H](O)[C@H]5O)cc4c(C)c3c2c1.[Br-] (some centres not stated),ILS at 30 mg/kg,Mus musculus [5],56%
same,Cures,Mus musculus [6],0
CC(=O)[O-].Cc1c2cc[n+](C3OC(C)C(O)C(O)C3O)cc2c(C)c2c1[nH]c1ccc(O)cc12 (configuration not stated),ILS at 30 mg/kg,Mus musculus [5],> 615%
same,Cures,Mus musculus [6],3
Cc1c2cc[n+](C3CC(O)C(CO)O3)cc2c(C)c2c1[nH]c1ccc(O)cc12.[Cl-] (configuration not stated),Cures,Mus musculus [1],2
same,ILS at 10 mg/kg,Mus musculus [2],> 390%
Cc1c2cc[n+]([C@H]3OC[C@@H](O)[C@@H](O)[C@@H]3O)cc2c(C)c2c1[nH]c1ccc(O)cc12.[Br-],Cures,Mus musculus [9],3
same,ILS at 20 mg/kg,Mus musculus [10],> 606%
Cc1c2cc[n+]([C@H]3O[C@H](CO)[C@@H](O)[C@H]3O)cc2c(C)c2c1[nH]c1ccc(O)cc12.[Br-],Cures,Mus musculus [1],0
same,ILS at 10 mg/kg,Mus musculus [2],138%
Cc1c2cc[n+]([C@H]3O[C@@H](C)[C@@H](O)[C@@H](O)[C@@H]3O)cc2c(C)c2c1[nH]c1ccc(O)cc12.[Br-] (stereo in doubt; 53b),ILS,Mus musculus [5],>583%
same,Cures,Mus musculus [6]; 30 mg/kg,3
Cc1c2cc[n+]([C@@H]3O[C@H](C)[C@@H](O)[C@H]3O)cc2c(C)c2c1[nH]c1ccc(O)cc12.[Cl-],ILS at 30 mg/kg,Mus musculus [5],> 230%
same,Cures,Mus musculus [6],1
Cc1c2cc[n+]([C@@H]3OC[C@@H](O)[C@@H](O)[C@H]3O)cc2c(C)c2c1[nH]c1ccc(O)cc12.[Br-] (stereo in doubt; 48a),ILS,Mus musculus [5],112%
same,Cures,Mus musculus [6]; 30 mg/kg,0
Cc1c2cc[n+]([C@@H]3O[C@H](CO)[C@H](O)[C@H](O)[C@H]3O)cc2c(C)c2c1[nH]c1ccc(O)cc12.[Br-],Cures,Mus musculus [9],4
same,ILS at 20 mg/kg,Mus musculus [10],> 729%
Cc1c2cc[n+]([C@H]3O[C@@H](CO)[C@H](O)[C@@H](O)[C@@H]3O)cc2c(C)c2c1[nH]c1ccc(O)cc12.[Br-] (stereo in doubt; 65),Cures,Mus musculus [1]; 10 mg/kg,1
same,ILS,Mus musculus [2],>212%
Cc1c2cc[n+]([C@@H]3OC[C@@H](O)[C@@H](O)[C@H]3O)cc2c(C)c2c1[nH]c1ccc(O)cc12.[Br-] (stereo in doubt; 50a),ILS,Mus musculus [5],>857%
same,Cures,Mus musculus [6]; 30 mg/kg,5
Cc1c2cc[n+]([C@H]3O[C@@H](CO)[C@H](O)[C@@H](O)[C@@H]3O)cc2c(C)c2c1[nH]c1ccc(O)cc12.[Br-] (stereo in doubt; 64a),Cures,Mus musculus [1]; 10 mg/kg,0
same,ILS,Mus musculus [2],88%
CC(=O)[O-].Cc1c2cc[n+]([C@@H]3O[C@H](CO)[C@@H](O)[C@@H]3O)cc2c(C)c2c1[nH]c1ccc(O)cc12,ILS at 30 mg/kg,Mus musculus [5],> 262%
same,Cures,Mus musculus [6],1
CC(=O)N[C@@H]1[C@@H](O)[C@@H](O)[C@@H](CO)O[C@H]1[n+]1ccc2c(C)c3[nH]c4ccc(O)cc4c3c(C)c2c1.[Cl-],ILS at 30 mg/kg,Mus musculus [5],8%
same,Cures,Mus musculus [6],0
Cc1c2cc[n+]([C@H]3O[C@H](CO)[C@@H](O)[C@@H]3O)cc2c(C)c2c1[nH]c1ccc(O)cc12.[Br-],Cures,Mus musculus [1],2
same,ILS at 10 mg/kg,Mus musculus [2],> 379%
same,Cures,Mus musculus [9],0
same,ILS at 20 mg/kg,Mus musculus [10],91%
Cc1c2cc[n+](C3OC[C@@H](O)[C@H]3O)cc2c(C)c2c1[nH]c1ccc(O)cc12.[Cl-] (some centres not stated),Cures,Mus musculus [7],0
same,ILS at 5 mg/kg,Mus musculus [8],122%
COc1ccc2[nH]c3c(C)c4cc[n+](C5O[C@@H](CO)[C@H](O)[C@@H]5O)cc4c(C)c3c2c1.[Br-] (some centres not stated),ILS at 30 mg/kg,Mus musculus [5],76%
same,Cures,Mus musculus [6],0
Cc1c2cc[n+]([C@H]3OC[C@@H](O)[C@H](O)[C@@H]3O)cc2c(C)c2c1[nH]c1ccc(O)cc12.[Cl-],Cures,Mus musculus [1],4
same,ILS at 10 mg/kg,Mus musculus [2],> 651%
Cc1c2cc[n+]([C@H]3O[C@@H](CO)[C@H](O)[C@@H](O)[C@@H]3O)cc2c(C)c2c1[nH]c1ccc(O)cc12.[Br-] (stereo in doubt; 63b),Cures,Mus musculus [7]; 5 mg/kg,0
same,ILS,Mus musculus [8],58%
CC(=O)N[C@@H]1[C@@H](O)[C@H](O)[C@@H](CO)O[C@H]1[n+]1ccc2c(C)c3[nH]c4ccc(O)cc4c3c(C)c2c1.[Cl-],ILS at 30 mg/kg,Mus musculus [5],39%
same,Cures,Mus musculus [6],0
Cc1c2cc[n+]([C@@H]3O[C@H](CO)[C@@H](O)[C@@H](O)[C@H]3O)cc2c(C)c2c1[nH]c1ccc(O)cc12.[Br-],Cures,Mus musculus [1],1
same,ILS at 10 mg/kg,Mus musculus [2],> 254%
